High-throughput results deposited in PubChem BioAssay by The Scripps Research Institute Molecular Screening Center.
TAAR1 antag: antagonists of human TAAR1; Q96RJ0; CHO RD-HGA16 TAAR1, Fluo-8 calcium fluorescence, antagonist; inhibition, % at 3 µM; 360,000 tested, 1.5% active;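 active = inhibition above a per-plate cutoff, the mean inhibition of test compounds on that plate plus 3 SD, cut at about 49% in these data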;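 also: 0% = DMSO plus EC80 beta-PEA response and 100% = DMSO alone without agonist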
Target sequence (Q96RJ0 whole entry, looked up): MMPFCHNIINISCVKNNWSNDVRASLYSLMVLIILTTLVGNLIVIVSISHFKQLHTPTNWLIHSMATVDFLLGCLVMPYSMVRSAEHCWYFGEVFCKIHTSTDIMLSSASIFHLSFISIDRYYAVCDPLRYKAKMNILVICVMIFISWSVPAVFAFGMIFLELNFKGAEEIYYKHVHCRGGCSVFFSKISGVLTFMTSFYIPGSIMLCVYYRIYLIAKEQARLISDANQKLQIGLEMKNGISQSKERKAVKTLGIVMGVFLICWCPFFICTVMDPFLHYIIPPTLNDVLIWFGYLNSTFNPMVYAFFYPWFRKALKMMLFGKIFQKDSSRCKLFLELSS
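System: RD-HGA16 CHO cells with stable hTAAR1 and Gα16 | Probe or stimulus: EC80 β-phenethylamine stimulus | Dosing: 3 µM, single point | Times: Dye loading 75 min at 37 °C, then 30 min room temperature | Measured by: Fluo-8 calcium-sensitive fluorescence | Read-out basis: % inhibition of agonist calcium response | Replicates: n of 1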
CHO parental Ca: counter-screen for OX1R antagonists: effect in parental CHO cells | parental CHO-K1, ATP-induced calcium, Fluo-8 fluorescence | inhibition, % at 5.6 µM | AID 463079 | 330,000 tested, 0.63% active;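 active = inhibition above that plate's mean sample inhibition plus 3 SD, cut at about 26% in these data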;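 also: 0% = ATP-challenged DMSO wells and 100% = DMSO wells without ATP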
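Assay system: untransfected parental CHO cell line. Also added: ATP agonist challenge. Dosing: one dose, 5.6 µM nominal. Measured by: Fluo-8 fluorescence. Read-out: % inhibition. Benchmarks: ATP wells versus no-ATP DMSO wells. Repeats: no replicates.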
TAAR1 ag: agonists of human TAAR1; 360,000 tested, 0.99% active; CHO RD-HGA16 TAAR1, Fluo-8 calcium fluorescence; vehicle wells 0%, saturating PEA agonist 100%; activation, % at 3 µM; Q96RJ0;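 active = activation above the mean activation of all test compounds in the run plus 3 SD, cut at about 38% in these data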
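Assay system – CHO-derived RD-HGA16 cells with stable Gα16 and human TAAR1 · Compound dosing – one-point dosing at 3 µM (nominal) · Incubation – 17-24 h seeding, 75 min 37 °C dye, 30 min RT · Measured by – kinetic Fluo-8 calcium fluorescence · Control set – DMSO vehicle as 0%, PEA at EC100 as 100% · Repeats – single well for each compound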
OX1R antag-1: human HCRTR1 antagonism | O43613 | CHO/OX1R cells, Fluo-8 calcium fluorescence, orexin A | inhibition, % at 5 µM | 330,000 tested, 0.43% active | AID 434989;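 active = inhibition above its plate's threshold, mean inhibition of all tested compounds on the plate plus 3 SD, cut at about 37% in these data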;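 also: 0% = orexin A challenge wells and 100% = SB-334867-A antagonist wells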
GPR7 antag: blocks human GPR7 receptor signaling | P48145 | GPR7-expressing cells, fluorescence antagonist assay | inhibition, % at 4.4 µM | 290,000 tested, 1.1% active | AID 1861; in the data active = inhibition above about 16%, passing the limit was not always enough;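 also: cells stimulated with the agonist NPW; 0% = agonist with vehicle and 100% = vehicle without agonist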
Target sequence (P48145 whole entry, looked up): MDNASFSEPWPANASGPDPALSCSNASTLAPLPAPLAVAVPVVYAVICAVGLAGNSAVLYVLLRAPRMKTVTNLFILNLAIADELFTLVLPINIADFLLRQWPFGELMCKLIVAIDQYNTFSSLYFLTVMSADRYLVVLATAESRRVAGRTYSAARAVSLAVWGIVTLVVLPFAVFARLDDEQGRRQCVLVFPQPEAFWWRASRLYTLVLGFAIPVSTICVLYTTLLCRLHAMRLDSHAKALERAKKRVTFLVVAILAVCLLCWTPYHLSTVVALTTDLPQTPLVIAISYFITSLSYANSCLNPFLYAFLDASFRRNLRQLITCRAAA
OX1R antag-2: blocks the human orexin 1 receptor. O43613. OX1R-expressing cells, FRET antagonist read-out. inhibition, % at 6.6 µM. 330,000 tested, 1.8% active. AID 485270; in the data active = inhibition mostly above about 38%, no sharp cut-off; inactive = mostly below about 40%;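 also: 0% = agonist challenge alone and 100% = reference antagonist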
* hit, by the source's call; · = no result given. Compounds with a hit are over-represented: about 4.5% of the library has one in this group of screens.

SMILES	TAAR1 antag	CHO parental Ca	TAAR1 ag	OX1R antag-1	GPR7 antag	OX1R antag-2
Cc1cccc(NC(=O)CC2c3ccccc3Oc3ccccc32)c1	-14	-12	0	-11	3	51*
O=C1C(=C(c2ccccc2)N2CCOCC2)Cc2ccccc21	-7	·	2	·	·	·
O=C1c2cc(Cl)ccc2OC2(CCNCC2)C12CC(c1ccc(Cl)cc1)=NO2 (centres undefined)	·	-2	·	-22	·	19
Cc1ccc(S(=O)(=O)NCc2ccccc2)cc1C(=O)NCC(=O)Nc1c(C)cccc1C	-36	·	2	·	·	·
Cc1cc(C(=O)OCC(=O)NCc2cccs2)ccc1[N+](=O)[O-]	4	-13	1	1	·	16
Cc1ccc(S(=O)(=O)N2CCN(C(=O)c3cc(=O)[nH]c4ccccc34)CC2)c(C)c1	51*	-26	20	-43	-4	19
COC(=O)N1Cc2ccnnc2CC1c1ccccc1-c1ccc(OC)cc1 (centres undefined)	-1	·	3	·	·	·
O=C1C(=O)c2ccccc2C(O)=C1c1cccc([N+](=O)[O-])c1	-28	-16	0	1	-4	52*
CCOC1=C2[C@@H](CN(S(=O)(=O)c3ccc(C)cc3)[C@H]2c2ccccc2)[C@H]2C(=O)N(c3ccccc3)C(=O)[C@H]2C1	-22	·	1	·	·	·
CCN(CCCNC(=O)CCc1nc(-c2ccc(OC)cc2)no1)c1cccc(C)c1	9	-7	3	29	1	55*
CCOc1ccccc1N1C(=O)CN(Cc2ccc(OC)c(OC)c2)C1=S	8	-28	4	-16	4	56*
O=C(COC(=O)c1cc(=O)[nH]c2ccccc12)c1ccc(Br)cc1	-29	-15	-3	-15	-10	-1
CCN(CCNC(=O)Nc1ccc(Cl)cc1)c1ccccc1	2	55*	7	64*	5	118*
O=C1C=C(Nc2ccc(F)cc2)c2ccccc2C1=O	-1	-3	4	-9	·	50*
COc1ccccc1-c1noc(-c2ccccc2C(=O)Nc2ccccc2)n1	47	-18	22	-22	-5	52
CC(C)C[C@@H](CN(C)N=O)N(C[C@H](Cc1ccccc1)N(CCc1ccccc1)N=O)N=O	43	-9	28	4	7	17
Cc1c(O)ccc(/C=N/Nc2nc(-c3cccnc3)nc3ccccc23)c1O	74*	-5	18	-17	-9	45
CCN1/C(=C/c2ccc3cc(C)cc(C)c3[n+]2CC)Sc2cc(C)ccc21	38	·	23	·	10	·
O=C(NNc1c2ccccc2nc2ccccc12)C(O)c1ccccc1 (centres undefined)	2	-21	2	-10	-15	71*
Cc1ccc(OCc2nnn(CC(=O)NS(=O)(=O)c3c(C)noc3C)c2-c2ccccc2)cc1	0	·	1	·	·	·
CC(=O)Nc1cccc(-c2cc(NC(C)=O)c3ncc(-c4cccc(C(F)(F)F)c4)n3c2)c1	50*	·	17	·	·	·
O=C(c1cnc(N2CCN(c3ncccn3)CC2)c2ccccc12)N1CCN(c2ccccn2)CC1	61*	-5	18	1	-10	9
CCCCOc1ccc(-c2nnn(CC(=O)Nc3ncc(CC(=O)OCC)s3)n2)cc1	21	-10	42*	-15	7	23
NC(=O)c1ccc(N2CCN(S(=O)(=O)c3cccs3)CC2)c([N+](=O)[O-])c1	22	46*	25	56*	·	15
N#CCCN(CCCN1CCOCC1)CN1C(=O)c2ccccc2C1=O	-17	·	1	·	·	·
SMILES	TAAR1 antag	CHO parental Ca	TAAR1 ag	OX1R antag-1	GPR7 antag	OX1R antag-2
CC(C)C(NC(=O)c1ccc(C(C)(C)C)cc1)C(=O)NCc1ccccn1 (centres undefined)	-11	-30	11	-17	·	6
Cc1ccc(S(=O)(=O)c2ccc([N+](=O)[O-])cn2)cc1	14	27	2	23	25	28
CN(C)CCCN1C(=O)c2cccc3c(Br)ccc(c23)C1=O	-16	-13	2	-27	2	64*
COC(=O)C[C@@H]1C=C[C@@H](NC(=O)c2ccccc2F)[C@@H](CO)O1	4	·	1	·	·	·
CC1CCCCN1C(=O)CCS(=O)(=O)c1cccc2nonc12 (centres undefined)	-31	14	0	-1	-4	71*
CCCCCCCCCCn1ccc(=N)cc1	-3	34*	18	48*	23*	23
O=C(CSc1nc2ccc(Cl)cc2[nH]1)NC1CCCc2ccccc21 (centres undefined)	47	-1	4	-10	6	73*
CCOC(=O)C1=C[C@@H](C(C)(C)C)N(S(=O)(=O)c2ccc([N+](=O)[O-])cc2)[C@H]1c1ccccc1Cl	2	·	-1	·	·	·
COc1ccccc1-c1noc(CCC(=O)Nc2cccnc2)n1	4	·	1	·	·	·
CCn1c(=O)c(C(=O)NNC(=O)c2ccccc2)c(O)c2ccccc21	-1	-6	38*	-12	5	53
CC(=O)N(c1cc(C)ccc1C)c1ccccc1[N+](=O)[O-]	-33	·	1	·	·	·
CC(C)(C)OC(=O)N1CCCC(C(=O)Nc2cccc(C(=O)NCCCc3ccccc3)c2)C1 (centres undefined)	49*	·	10	·	·	·
O=C(Oc1cccc(NC2=NS(=O)(=O)c3ccccc32)c1)c1cccnc1	49*	-6	23	-16	-3	12
CCOC(=O)Cc1csc(NC(=O)c2cc(OC)cc(OC)c2)n1	-2	-7	2	-10	-2	19
Cc1ccc(S(=O)(=O)N2CCOC2CNC(=O)C(=O)NCc2ccc(Cl)cc2)cc1 (centres undefined)	-14	-18	5	-10	6	12
O=C(Nc1ccc2c(c1)OCCO2)C1c2ccccc2OCC(=O)N1Cc1ccccc1 (centres undefined)	-17	·	4	·	·	·
COCCCn1cc(CN2CC(N3CCN(Cc4cccc(C)c4)CC3)CS2(=O)=O)nn1 (centres undefined)	4	·	3	·	·	·
Cc1cc(C(=O)NC2CCCc3c2cnn3-c2ccc(C(C)(C)C)cc2)nn1C (centres undefined)	4	51*	-2	9	10	23
Cc1ccc(Cn2c(=N)c(C(=O)NC3CCCCC3)cc3c(=O)n4ccccc4nc32)cc1	-24	-19	0	-33	14	9
COc1cc(-c2cc(NC(C)=O)c3ncc(-c4ccccc4)n3c2)cc(OC)c1OC	49*	·	3	·	·	·
CSc1nc(N)nc2c1ncn2CC(=O)NCCCN1CCCC1=O	-1	2	4	5	·	-7
Cc1ccccc1CNC(=O)c1csc([C@H]2C[C@H](O)[C@@H](CO)O2)n1	-16	·	1	·	·	·
CCOC(=O)c1nn(-c2ccc(C)c(Cl)c2)c(=O)c(C#N)c1C	-4	-18	2	-36	-6	28
